High-throughput results: PubChem, Broad Institute
rRNA inh HTS: inhibitors of bacterial rRNA selective over humanized ribosomes; E. coli WT GFP vs humanized-ribosome RFP mutants, fluorescence, 24 h; hits give low values; DMSO median 0, no signal -100; GFP signal change (wild-type ribosome), % (test concentration not listed); 1.6% of 350,000 active; AID 720706;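 active means significant combined selectivity score with lowered wild-type GFP, culture density cut under 30%, mutant RFP and density less affected; inactive means any of these conditions unmet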
LGR2 inh: inhibitors of bursicon-induced Drosophila LGR2 receptor cAMP signaling; HEK293 LGR2, CRE-luciferase, bursicon-stimulated, 4 h; inhibition, % at 9.99 µM; 0.35% of 380,000 active;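 active means drop in luminescence signal, shown as inhibition above about 50% in the replicate tests, limit read from the data, passing the limit was not always enough; inconclusive means probably only some replicates passing the limit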;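 further: agonist challenge used bursicon conditioned medium at about half maximal strength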
E-sel inducer: induces E-selectin expression in human endothelial cells; HUVEC E-selectin immunofluorescence imaging; normalized: neutral wells 0, TNF-alpha wells 100; activation, % at 7.58 µM; 0.37% of 260,000 active;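 active means mean E-selectin-positive cell signal at least 10% of the positive control, reached in at least 60% of replicates, without over 20% cell loss; inconclusive means no rule given, readout overlaps actives, possibly toxicity-flagged; inactive means the rest, including those meeting only one limit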
Target sequence (P16581 whole entry, looked up): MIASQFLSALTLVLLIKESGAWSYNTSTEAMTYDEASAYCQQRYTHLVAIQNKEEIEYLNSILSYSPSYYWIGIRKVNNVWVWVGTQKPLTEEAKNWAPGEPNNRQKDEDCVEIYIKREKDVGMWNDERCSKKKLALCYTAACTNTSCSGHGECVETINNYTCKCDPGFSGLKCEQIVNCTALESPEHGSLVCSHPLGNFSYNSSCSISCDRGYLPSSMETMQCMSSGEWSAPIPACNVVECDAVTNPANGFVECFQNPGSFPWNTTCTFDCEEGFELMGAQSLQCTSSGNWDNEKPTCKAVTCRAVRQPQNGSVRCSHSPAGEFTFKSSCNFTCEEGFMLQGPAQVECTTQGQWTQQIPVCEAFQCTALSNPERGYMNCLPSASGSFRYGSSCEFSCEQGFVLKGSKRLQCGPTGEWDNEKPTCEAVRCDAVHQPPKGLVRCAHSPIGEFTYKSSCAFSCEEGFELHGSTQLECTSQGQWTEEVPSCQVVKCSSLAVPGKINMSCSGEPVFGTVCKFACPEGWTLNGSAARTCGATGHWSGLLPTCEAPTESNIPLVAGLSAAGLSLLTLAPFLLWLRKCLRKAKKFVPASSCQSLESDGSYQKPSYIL
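assay system = HUVEC, human umbilical vein endothelial cells | input = 3,000 HUVEC seeded per well | medium = EGM-2 growth medium on 0.1% gelatin-coated wells | dosing = one compound dose added by pin transfer | signal = immunofluorescence imaging | read-out basis = % PE-positive cells | control set = TNF-alpha, DMSO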
EWS-Fli inh: inhibitors of EWS/Fli oncoprotein transcriptional activity; inhibition, % at 12.6 µM; A673 NR0B1-luciferase reporter, viability-normalised; 0.67% of 350,000 active;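 active means mean inhibition of at least 50% after viability correction, with every replicate also passing that limit; inconclusive means mean reaches 50% but only one of two replicates passes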;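 further: firefly luciferase signal divided by Alamar Blue viability fluorescence both relative to DMSO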
AID977621: growth inhibition of wild-type GFP E. coli, dose response, H69 mutant RFP, cherry-pick. activity change, negative = inhibition at 50 µM. E. coli wild-type GFP strain growth, fluorescence, 24 h. 1,900 tested, under 10 active. shares compounds with rRNA inh HTS;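 active means Wild-type ribosome reporter drop at least double the humanized mutant ribosome reporter drop, growth loss under a set limit; inconclusive means no clear call, values can overlap the other calls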;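 further: wild-type GFP and H69 mutant RFP strains grown together 50/50 in each well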
AID977628: E. coli growth inhibition, wild-type GFP versus h24 humanized RFP strain, dose response, h24 mutant RFP vs wild-type GFP, cherry-pick; activity change, negative = inhibition at 50 µM; 1,900 tested, under 10 active; shares compounds with rRNA inh HTS; E. coli WT GFP strain growth, fluorescence, 24 h;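 active means compound lowering the normal-ribosome reporter at least twice as much as the humanized-ribosome reporter, growth loss under a set limit; inconclusive means no clear call, values can overlap the other calls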;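 further: wild-type GFP and h24 humanized RFP strains co-cultured 1 to 1 per well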
Numbers without * were called inactive. Most compounds without a hit are left out; they make up all but 2.4% or so of the library.

For O=C(C1CCCC1)N1CC2(C1)[C@@H](c1ccccc1)[C@@H](CO)N2CC1CC1 the results were rRNA inh HTS 0.9, LGR2 inh 1.9, E-sel inducer 0.2 and EWS-Fli inh 1.7.
`O=C(c1ccncc1)N1CC2(C1)[C@H](c1ccccc1)[C@H](CO)N2C(=O)c1ccncc1` gave rRNA inh HTS 1.8, LGR2 inh 2.7, E-sel inducer -0.2 and EWS-Fli inh 3.3.
For O=C(COC(=O)[C@@H]1CCCN1S(=O)(=O)c1ccccc1F)c1ccccc1 the results were rRNA inh HTS -15.7*, LGR2 inh -0.3, E-sel inducer 4.3, EWS-Fli inh 7.8, AID977621 -6.63 and AID977628 inconclusive.
`COc1cccc(/C=C/C(=O)Nc2cccc(C(C)=O)c2)c1OC` gave rRNA inh HTS -22.1, LGR2 inh -33.9 and EWS-Fli inh -71.9.
COc1ccc(C#Cc2ccc3c(c2)[C@H]2[C@H](CCN2C(=O)c2ccccn2)[C@H](CO)N3)cc1 was read as rRNA inh HTS -1.1, LGR2 inh -7.9 and E-sel inducer 0.3.
Screening CCC(=O)N1[C@@H]2CN(S(=O)(=O)c3ccccc3)c3ccccc3[C@@H]2[C@@H]1CO returned rRNA inh HTS 4.7, LGR2 inh -12.2, E-sel inducer 1.4 and EWS-Fli inh 7.1.
Screening C[C@H](CO)N1C[C@H](C)[C@H](CN(C)Cc2ccc(-c3ccccc3)cc2)Oc2ncc(C#CCN(C)C)cc2C1=O returned rRNA inh HTS 0.0, LGR2 inh -4.0, E-sel inducer 0.4 and EWS-Fli inh 30.7.
For CCS(=O)(=O)N1CC2(CN(Cc3ccc(F)cc3)[C@H](CO)c3c2c2ccc(OC)cc2n3C)C1 the results were rRNA inh HTS -0.4, LGR2 inh 4.5, E-sel inducer -0.3 and EWS-Fli inh 1.9.
For Cc1ccc(C(=O)Nc2cccc(N(C)S(C)(=O)=O)c2)cc1S(=O)(=O)Nc1ccccc1 the results were rRNA inh HTS -19.6*, LGR2 inh 17.2, EWS-Fli inh 9.7 and AID977621 inconclusive.
`Cc1ccc(-c2nc(CN3CCCCC3c3cccc(F)c3)c(C)o2)o1` (stereo not given) gave rRNA inh HTS -18.4*, LGR2 inh 1.6, EWS-Fli inh 3.2, AID977621 -5.88 and AID977628 -14.6.
Cc1ccc(S(=O)(=O)NCCCNc2ccc([N+](=O)[O-])cc2)cc1 was read as rRNA inh HTS -35.9 and EWS-Fli inh -4.0.
COCCn1c(SCc2nc3ccccc3s2)nc2ccccc21 was read as rRNA inh HTS -19.4*, LGR2 inh -87.1, EWS-Fli inh -108.4 and AID977621 -11.4.
For O=C(Nc1ccc2c(c1)OCCO2)C1C(c2ccccc2)=Nc2ccccc2N1C(=O)c1cccnc1 (stereo not given) the results were rRNA inh HTS -8.2*, LGR2 inh -124.8, E-sel inducer -0.2, EWS-Fli inh -71.5, AID977621 -8.7 and AID977628 inconclusive.
For Cn1cnc([N+](=O)[O-])c1Oc1ccccc1 the results were rRNA inh HTS -36.8*, LGR2 inh 9.8, E-sel inducer 0.9, EWS-Fli inh 19.4, AID977621 2.46 and AID977628 -2.13.
Screening C[C@@H]1CN([C@@H](C)CO)C(=O)c2cccc(NC(=O)Nc3ccccc3)c2O[C@H]1CN(C)C(=O)NC1CCCCC1 returned rRNA inh HTS -3.1, LGR2 inh 6.1, E-sel inducer 0.1 and EWS-Fli inh 2.0.
`CC(C)Oc1nc(-c2ccccc2Cl)nc2ccccc12` gave rRNA inh HTS -18.2*, LGR2 inh 2.1, E-sel inducer 1.1, EWS-Fli inh 7.1 and AID977628 -11.
`OC(COc1ccc(Cl)cc1)CN1CCN(c2ccccn2)CC1` (stereo not given) gave rRNA inh HTS -21.8*, E-sel inducer -0.1, EWS-Fli inh 3.9 and AID977628 -6.82.
`CC1Sc2ccc(S(=O)(=O)NCc3ccccc3)cc2NC1=O` (stereo not given) gave rRNA inh HTS -21.2*, LGR2 inh 14.1 and AID977621 -13.6.
`CO[C@@H]1CN(C)C(=O)c2ccc(NC(=O)C3CCCCC3)cc2OC[C@@H](C)N(C(=O)Nc2ccc(C(F)(F)F)cc2)C[C@H]1C` gave rRNA inh HTS -3.9, LGR2 inh 7.4, E-sel inducer -0.2 and EWS-Fli inh -10.8.
For COc1ccc(NC(=O)N(C)C[C@H]2OCc3cn(nn3)CCCC(=O)N([C@@H](C)CO)C[C@H]2C)c(OC)c1 the results were rRNA inh HTS 0.5, LGR2 inh -7.6, E-sel inducer 2.4 and EWS-Fli inh 5.2.
Screening O=C(O)c1ccc2c(c1)N(Cc1ccccc1)C(=O)c1ccccc1S2 returned rRNA inh HTS -23.6*, LGR2 inh 0.3, E-sel inducer 4.8, EWS-Fli inh -1.4 and AID977621 -9.78.
C[C@H](CO)N1C[C@H](C)[C@@H](CN(C)S(C)(=O)=O)Oc2ccc(NC(=O)C3CCCCC3)cc2C1=O was read as rRNA inh HTS 3.0, LGR2 inh 15.8, E-sel inducer -11.6 and EWS-Fli inh 1.9.
CCC(=O)Nc1ccc(NC(=O)CSc2nnc(-c3ccco3)n2C)cc1 was read as rRNA inh HTS 1.7, LGR2 inh 7.3, E-sel inducer 0.0 and EWS-Fli inh -0.5.
CN(C)CCCN(C(=O)CCOc1ccccc1)c1nc2c(F)cccc2s1 was read as rRNA inh HTS -14.1*, LGR2 inh 15.8, EWS-Fli inh 14.8, AID977621 -8.51 and AID977628 inconclusive.
For Cc1ccc(S(=O)(=O)N(C)C[C@H]2Oc3c(cccc3N(C)C)C(=O)N([C@@H](C)CO)C[C@H]2C)cc1 the results were rRNA inh HTS -4.6, LGR2 inh -1.2, E-sel inducer -8.5 and EWS-Fli inh -6.8.
`COc1ccc(CNC(=O)CSCc2c(F)cccc2Cl)cc1` gave rRNA inh HTS -26.7*, LGR2 inh -9.8, E-sel inducer 5.6, EWS-Fli inh -1.5 and AID977621 -2.64.
`COc1cc(CC(=O)OCC(=O)Nc2ccccc2C#N)cc(OC)c1OC` gave rRNA inh HTS 1.4, LGR2 inh 2.0, E-sel inducer 7.4 and EWS-Fli inh 1.8.
Screening O=C1CCCc2ccccc2N1Cc1ccccc1 returned rRNA inh HTS -27.8*, LGR2 inh 13.5, E-sel inducer 1.4, EWS-Fli inh 2.2, AID977621 -7.87 and AID977628 -11.9.
